How the values were obtained:
[1] = Antioxidant spin trapping activity assessed as hydroxyl radical adducts formation by Fenton system; format: physicochemical
Method in brief: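 Hydroxyl adducts: spin trap (40 mM, initial) with Fenton mix of FeSO4 (1 mM), EDTA (2 mM), H2O2 (0.2%); after 10 s diluted 1:1 with 300 mM phosphate buffer pH 7.4 containing 20 mM DTPA; ESR at sweep 80 G, modulation 0.21 G, microwave 20 mW, time constant 0.08 s, gain 2×10^4, 57 G/min.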

[2] = Antioxidant spin trapping activity assessed as alkoxyl radical adducts formation from ethanol; format: physicochemical
Method in brief: (§1)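 Alkoxyl adducts by nucleophilic addition: spin trap (1 M, init. conc., in methanol or ethanol) incubated 10 s with FeCl3 (2 mM in the alcohol), then stopped by 1:20 dilution with phosphate buffer (0.3 M, pH 7.4, 20 mM DTPA); ESR recorded at 9.7 GHz, sweep width 80 G.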

[3] = Antioxidant spin trapping activity assessed as carbon centered radical adduct formation from methanol; format: physicochemical
Method in brief: (§2)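 Fenton-type generation of alcohol-derived carbon radicals: spin trap (40 mM, init. conc.), FeSO4 (1 mM), EDTA (2 mM), H2O2 (0.2%) in methanol or ethanol/water; stopped after 10 s by 1:1 dilution with 300 mM phosphate buffer pH 7.4 containing 20 mM DTPA; ESR: sweep 80 G, modulation 0.21 G, 20 mW, gain 4×10^4, 57 G/min.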

[4] = Antioxidant spin trapping activity assessed as carbon centered radical adduct formation from ethanol; format: physicochemical; method in brief: as §2
[5] = Antioxidant spin trapping activity assessed as carbon centered radical adduct formation from formate; format: physicochemical
Method in brief: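 CO2 anion radical adducts: spin trap (40 mM, init. conc.) with FeSO4 (1 mM), EDTA (2 mM), H2O2 (0.2%) in aqueous sodium formate (200 mM); reaction stopped after 10 s by 1:1 dilution into 300 mM phosphate buffer pH 7.4 with 20 mM DTPA, then ESR spectrum recorded (sweep width 80 G).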

[6] = Partition coefficient, P in n-octanol/phosphate buffer at pH 7.0
[7] = Antioxidant spin trapping activity assessed as alkoxyl radical adducts formation from methanol; format: physicochemical; method in brief: as §1

Row | Activity [1] | Activity [2] | Activity [3] | Activity [4] | Activity [5] | P [6] | Activity [7] | Compound
1 | Active | Active | Active | Active | Active | 0.211 | – | CCCC1(C(N)=O)CCC=[N+]1[O-] (stereo unspecified)
2 | – | – | – | – | – | 0.016 | – | CC1(C(N)=O)CCC=[N+]1[O-] (stereo unspecified)
3 | – | – | – | – | – | 0.15 | – | CCOC(=O)C1(C)CCC=[N+]1[O-] (stereo unspecified)

The next lines start with the compound.

Row | Compound | Activity [1] | Activity [2] | Activity [3] | Activity [4] | Activity [5] | P [6] | Activity [7]
4 | CCC1(C(N)=O)CCC=[N+]1[O-] (stereo unspecified) | Active | – | – | – | Active | 0.056 | –
5 | CCCCCC1(C(N)=O)CCC=[N+]1[O-] (stereo unspecified) | Active | Active | Active | Active | Active | 2.72 | Active
6 | CCCCC1(C(N)=O)CCC=[N+]1[O-] (stereo unspecified) | Active | – | – | – | Active | 0.668 | –
